The results in this text go back to the EternaBench riboswitch data.

A word on the apparent Kd: it is a dissociation constant that holds for the conditions of the assay.

The test system of this data set is MS2 coat protein. The data set can be described thus: apparent Kd, MS2 coat protein; higher = weaker binding; RNA-MaP array; FMN 200 µM where present. The method, boiled down:
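The apparent Kd is the median of filtered binding-curve fits, one per cluster, to green signal normalised to red-channel RNA signal and control-cluster median Fmax. The clusters were on Illumina sequencing chips, and stalled E. coli RNA polymerase had transcribed the designs on them. Titration used SNAP-549-labelled MS2 coat protein from 0.7 or 1.5 nM, doubling to 3 µM, without and then with constant ligand, in 100 mM Tris-HCl pH 7.5, 80 mM KCl, 4 mM MgCl2, BSA, DTT, yeast tRNA and Tween-20.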

[1] abbreviates: designed as: OFF switch for flavin mononucleotide, no ligand.
The mark [2] stands for this setting: ligand present: flavin mononucleotide, designed as: OFF switch for flavin mononucleotide.
The mark [3] stands for this setting: designed as: ON switch for flavin mononucleotide, no ligand.
Setting [4] is: ligand present: flavin mononucleotide, designed as: ON switch for flavin mononucleotide.

Consider “AGGAAGUUAGGAUAUGCUGCUCGUCACUUGCGUGAUGAGUAGCAGAAGGAACAUGAGGAUCACCCAUGUAAAGA”, for which the “apparent Kd” value came out at 30.8 nM under setting [1] and 27.2 nM under setting [2].
As to “ACUUAUGAAGGAUAUACUAGCGACAUGCGCUCAACACGCGCACAUGAGGAUCACCCAUGUAGAAGGUCAAACAU”, the “apparent Kd” value reads like this: under setting [1], 23.1 nM; under setting [2], 22.1 nM.
With “UCGAGGUCAGGAUAUACAUGAGGAUCACCCAUGUUGAGAUAAGGUAGGAAAAGAGUAGGUAGAAGGGACGAGAG”, the “apparent Kd” value reads like this: under setting [1], 27.6 nM; under setting [2], 30.9 nM.
Regarding “UUGUUACAUGAGGAUCACCCAUGUGAGGAUAUGGCCCGCCCGGCGUGUGCUGGUUUUGUCAGAAGGCGCGUGGG”, the “apparent Kd” value stood at 61.6 nM under setting [1] and 170 nM under setting [2].
Turning to “UUAACAUGCUUAGGAUAUCGGAUUUUUUUUUUUCGAGAAGGAAGAUUCUUUUUUUUUUACAUGAGGAUCACCCAUGUUUAUUUU”, the “apparent Kd” value under setting [1] came to 10.2 nM and the “apparent Kd” value under setting [2] stood at 5.78 nM.
In the case of “GGGUACAUCGGAGGAUAUCAUGUAAAUACAUGAGGAUCACCCAUGUCGAUGGAGACAUCGGAGAUUGAGAAGGGCGAUGUACCG”, the “apparent Kd” value by setting is: under setting [3], 647 nM; under setting [4], 75.8 nM.
In the same order, the values of “AAGAAGCUCACAGGAUAUCAGUAUAUGCGAUCUAGCGUAUUAAUGAACUGCUGAGAAGGGUGAGACAUGAGGAUCACCCAUGUA” are 23.3 nM and 62.2 nM.
As to “UUGCAGUCGUCAGGAUAUAGUAUUACGGCCAUUUAUUUUUUCAUACAUGAGGAUCACCCAUGUCGCUAGAAGGGAUUAUCGAUU”, the “apparent Kd” value was found to be 49.1 nM under setting [1] and 45.4 nM under setting [2].
Turning to “CGUUAAUAUCGAGGAUAUGUCUAGACACAUGAGGAUCACCCAUGUAUGUGUAUAGAAGGCGAUAUUAACAGCAUGUUACAUGCG”, the “apparent Kd” value by setting is: under setting [3], 38.3 nM; under setting [4], 16.7 nM.
Turning to “ACGACGAAAGUCGAACGAUGUAGCAGAAGGACAUGAGGAUCACCCAUGUCAGCUGUGCAAAACAUGUAGGAUAUGCUACAUCGA”, the “apparent Kd” value by setting is: under setting [1], 6.14 nM; under setting [2], 11.3 nM.
On to “UGCGGAAGAGGAUAUACGUAGAAAUAGAUUCAUGUAAAACUACAUGAGGAUCACCCAUGUAGAAGGCUUUCGCU”, for which the “apparent Kd” value amounted to 24.8 nM under setting [1] and 232 nM under setting [2].
For “AUUAGACAUGAGGAUCACCCAUGUAGGCAGUCAUGAGGAUAUGGACAAGGUGCUCAAGGUCCAGAAGGCAUACGCC”, the “apparent Kd” value under setting [3] amounted to 29.3 nM and the “apparent Kd” value under setting [4] is 18.5 nM.
Take “GGGAAGUGCCAGAAGGCUCCCGGAUUCCUAGGGAGAGGAUAUGGCACAUGAGGAUCACCCAUGUGGUAGAUCUGUUUCGAAGUG”: the “apparent Kd” value runs as follows: under setting [1], 30.4 nM; under setting [2], 16.9 nM.
For “UGAUCUUGUGUUAGGAUAUGCUGGUUUUUUUUUCAGCAGAAGGGACAUGAGGAUCACCCAUGUUCUCUCUUUUU”, the “apparent Kd” value by setting is: under setting [1], 12.8 nM; under setting [2], 17.3 nM.
In the same order, the values of “GUCAGCUCGUGAGGAUAUACUUCACUGCUUCGGCAGUGUAUUAAGAUCACAUGAGGAUCACCCAUGUAGAAGGCACGAGCUGAU” are 22.8 nM and 182 nM.
“ACAUGAGGAUCUCCCAUGUAAAAUUAGGAUAUAUAACUACACAUGAGGAUCACCCAUGUUUAACCGUAGAAGGGAUAAAUAAUU”: the “apparent Kd” value reads like this: under setting [3], 986 nM; under setting [4], 1020 nM.
With “ACGUCUUAGUAGAAGGGACAUCGGCUGGUAAGCAUCAUCUCCUUCUCACAUGAGGAUCACCCAUGUCAGGAUAUACUAAGAUAC”, the “apparent Kd” value is, setting by setting: under setting [1], 12.9 nM; under setting [2], 38.7 nM.
On to “ACAUGACAAUCAGGAUAUCGACAUGAGGAUCACCCAUGUACGGGUGUCAAUCGAGAAGGGAUUGUAGCGCCAACUGAGACGUUU”, for which the “apparent Kd” value is, setting by setting: under setting [1], 78 nM; under setting [2], 110 nM.
As to “AGUGUCAUUUAGAAGGCCUCAUGACAUGAGGAUCACCCAUGUUAUCAUGGGAGGAUAUGGAUGAUAUAGCUACGUUUCGUAGCA”, the “apparent Kd” value is, setting by setting: under setting [3], 233 nM; under setting [4], 78.2 nM.
In the case of “AUCCGGCGUGUAGGAUAUGGAUCCGAUUAGGAUCCAGAAGGACAUGAGGAUCACCCAUGUACAUGUAAACAGUCAUCACCGGAG”, the “apparent Kd” value came out at 10.2 nM under setting [1] and 56.4 nM under setting [2].
With “GCUGCAUAGGCAGGAUAUGCAAAAAACGAUGCAAAGCAUCGAAAAAAAACAUGAGGAUCACCCAUGUAGAAGGGCCUGUGCAGU”, the “apparent Kd” value was 22.6 nM under setting [1] and 20.8 nM under setting [2].
For the sequence “AUGAGUAAAGCAGGAUAUCUAUUGACUCUGUAACAUGAGGAUCACCCAUGUAGAGAAGGGCUAAUUCUUACUCUUCGGAGUUGA”, the “apparent Kd” value came out at 10.2 nM under setting [1] and 11.7 nM under setting [2].
On to “GGGUACAUCGGAGGAUAUCAUGUAAAUACAUGAGGAUCACCCAUGUCGAUGGAGACCUCGGAGAUUGAGAAGGCCGAUGUACCG”, for which the “apparent Kd” value reads like this: under setting [3], 694 nM; under setting [4], 201 nM.
On to “AUCAGCUCGUCAGGAUAUACGUCACUGCGUCAGCAGUGUGGAAAGAUCACAUGAGGAUCACCCAUGUAGAAGGGACGAGCUGAU”, for which the “apparent Kd” value under setting [1] was 36.2 nM and the “apparent Kd” value under setting [2] worked out at 279 nM.
Regarding “GGCAGCUCGUGAGGAUAUACAACACUGCUUCGGCAGUGUAUUAAGAUCACAUGAGGAUCACCCAUGUAGAAGGCACGAGCUGAU”, the “apparent Kd” value was 13.9 nM under setting [1] and 254 nM under setting [2].
Regarding “GCUAGGAAUGUCAGGAUAUGCAGAACCUUGGUUCUGCAGAAGGGACAUGAGGAUCACCCAUGUGCUAACCUAGC”, the “apparent Kd” value came to 29.6 nM under setting [1] and 113 nM under setting [2].
Turning to “GCAGGUCGUGUGAGGAUAUCAUAGUUUAGCGGAGAUGAGAAGGCACAUGAGGAUCACCCAUGUCCAUCCUGCCU”, the “apparent Kd” value worked out at 36 nM under setting [1] and 92.6 nM under setting [2].
In the same order, the values of “ACAAAUGGAGGAUAUACAUGAGGAUCACCCAUGUUUAUCCUACAUGUGUGAUAAUAAUGUAGAAGGCCAUAUGA” are 15.9 nM and 12.5 nM.
Take “GCGUAGUUCUAGAAGGUGCUAGCGAUAAGCUAGCAAGGAUAUAGACAUGAGGAUCACCCAUGUCUUUGUGACAUCGACAUACGC”: the “apparent Kd” value under setting [1] was determined as 5.62 nM and the “apparent Kd” value under setting [2] was determined as 7.03 nM.
Regarding “GUGAGUAGUCAGGAUAUGCUGUACAAAAGUACAGCAGAAGGGAUUACAUGAGGAUCACCCAUGUUUUCUUCAUG”, the “apparent Kd” value under setting [1] turned out to be 83.5 nM and the “apparent Kd” value under setting [2] worked out at 564 nM.
Regarding “ACAUGAGGAUCACCCAUGUAGAAUGAAGAAGGUACUAUAUAGAUAUACACCCUAUGUCUAUAUAGUAAGGAUAUUCUAAUAAUU”, the “apparent Kd” value under setting [3] was 6.45 nM and the “apparent Kd” value under setting [4] was determined as 6.35 nM.
In the case of “AAACCGUGUGGAGGAUAUGCAGUUGAGGUGAGGUGGCAACUCUAUACGACCGCAGAAGGCCACAUGAGGAUCACCCAUGUAGGU”, the “apparent Kd” value amounted to 293 nM under setting [1] and 61.5 nM under setting [2].
For the sequence “CAAAGACAAGCAGGAUAUCACAUGAGGAUCACCCAUGUCGGGAUCACCUGAGAGUGUUUAUUAAGUGAGAAGGGCUAGAUCACC”, the “apparent Kd” value by setting is: under setting [1], 17.6 nM; under setting [2], 31.2 nM.
On to “UGUUAUUUGACAGGAUAUUGAUUGUUAAGUUUUUACAUGAGGAUCACCCAUGUUGUUCAUUCGUACAAGAAGGGUCAAGUUUUU”, for which the “apparent Kd” value under setting [3] amounted to 72.8 nM and the “apparent Kd” value under setting [4] was found to be 27.2 nM.
On to “AUUUUGUCAGGAUAUGAUUAGUAGGAUGAGAGUGCUACUACUUAGAAGGGACAUGAGGAUCACCCAUGUAUUCC”, for which the “apparent Kd” value reads like this: under setting [1], 16.8 nM; under setting [2], 20 nM.
As for “AGCCUACAUGAGGAUCACCCAUGUCAGGAUAUCUCGCGGCGUGUCAAGUUCACACUGCAGAGAAGGGACUCGGG”, the “apparent Kd” value is 58.1 nM under setting [1] and 66.9 nM under setting [2].
In the same order, the values of “CACGCCUAGGAGAAGGGCCCACUAUAGGGUAAAUGCUGUUCUCACAUGAGGAUCACCCAUGUGCGGCAGGAUAUCCACGCGUAA” are 7.28 nM and 34.6 nM.
In the case of “CAGGAUAGAGGAUAUACAUAGAUACAGAUUCAUGUGAUCCUACAUGAGGAUCACCCAUGUAGAAGGCUAACCUG”, the “apparent Kd” value is 288 nM under setting [1] and 82.2 nM under setting [2].
For “AAACAACGUCAGAAGGCCGAUGGAUUUGACCACGGAGGAUAUGACAUGAGGAUCACCCAUGUGAUGCUUCUAACCCGCUGGGCC”, the “apparent Kd” value under setting [1] came out at 31.3 nM and the “apparent Kd” value under setting [2] is 289 nM.
Regarding “AAUUCUAGGGUCAGCCUUAACACAUGAGGAUCACCCAUGUACAGAAGGCGAAGCAAAUGGACACUCGAGGAUAUGUACACUCCG”, the “apparent Kd” value came to 6.22 nM under setting [1] and 8.01 nM under setting [2].
As to “ACAAAGGUAGGAUAUCGGACUAUGGACAUGAGGAUCACCCAUGUGCGUCCAAUGCCCAACCGAGAAGGACCAACAG”, the “apparent Kd” value runs as follows: under setting [1], 47.1 nM; under setting [2], 89 nM.
Turning to “CUUAUGUGAGGAUAUCAGUAGUGAUACGAUAGUAUUACUGCUGAGAAGGCACAUGAGGAUCACCCAUGUUCCUU”, the “apparent Kd” value worked out at 26.1 nM under setting [1] and 51.9 nM under setting [2].
For the sequence “GUUGUUUAUGUAGGAUAUGCGAGGCGAGCCUAAGCAGAAGGACAUGAGGAUCACCCAUGUAUUGCGGUCUGCGUUCAGAUCGCU”, the “apparent Kd” value is 32.4 nM under setting [1] and 135 nM under setting [2].
As to “CCUCAGUAAGGAUAUCAGCUUAGUAGGUUGGUAAUGAGAGCUGAGAAGGUACAUGAGGAUCACCCAUGUUAGUU”, the “apparent Kd” value under setting [1] amounted to 26.1 nM and the “apparent Kd” value under setting [2] was determined as 80.8 nM.
“AUAUUGUGAGGAUAUGAACUUAGUAUCGAAACAUACUAAGUUCAGAAGGCACAUGAGGAUCACCCAUGUUUCUC”: the “apparent Kd” value reads like this: under setting [1], 68.6 nM; under setting [2], 430 nM.
With “AGUAGAUCAGGAUAUACAUAAAUGAUAAUUAUGUACUUUUUACAUGAGGAUCACCCAUGUAGAAGGGAUCUACA”, the “apparent Kd” value is, setting by setting: under setting [1], 14.8 nM; under setting [2], 22 nM.
For the sequence “AGAGAGAGCACAGGAUAUCCGCACACAUGCAGCGGAGAAGGGUGACCUUUUUGCACAUGAGGAUCACCCAUGUCCAGCACCACG”, the “apparent Kd” value was determined as 25.7 nM under setting [3] and 13.3 nM under setting [4].
As for “UCACGGGAUUGAGGAUAUAUAUUAAUUUUUACAAUAGAAGGCAAAUUGUUAGAUUAUUCACUAUACAUGAGGAUCACCCAUGUU”, the “apparent Kd” value reads like this: under setting [1], 23.6 nM; under setting [2], 21.7 nM.
